Results from ChEMBL document CHEMBL4396879, “Conjugation of Short Peptides to Dibenzodiazepinone-Type Muscarinic Acetylcholine Receptor Ligands Determines M2R Selectivity” (J Med Chem, 2019).

How the values were obtained:
Type in all cases: cell-based
[1] = target: T1, Muscarinic acetylcholine receptor M5 (Homo sapiens, UniProt P08912); assay: Displacement of [3H]-NMS from human muscarinic M5 receptor expressed in CHO-K9 cells after 3 hrs by microbeta2 scintillation counting method
T1 sequence (P08912 whole entry): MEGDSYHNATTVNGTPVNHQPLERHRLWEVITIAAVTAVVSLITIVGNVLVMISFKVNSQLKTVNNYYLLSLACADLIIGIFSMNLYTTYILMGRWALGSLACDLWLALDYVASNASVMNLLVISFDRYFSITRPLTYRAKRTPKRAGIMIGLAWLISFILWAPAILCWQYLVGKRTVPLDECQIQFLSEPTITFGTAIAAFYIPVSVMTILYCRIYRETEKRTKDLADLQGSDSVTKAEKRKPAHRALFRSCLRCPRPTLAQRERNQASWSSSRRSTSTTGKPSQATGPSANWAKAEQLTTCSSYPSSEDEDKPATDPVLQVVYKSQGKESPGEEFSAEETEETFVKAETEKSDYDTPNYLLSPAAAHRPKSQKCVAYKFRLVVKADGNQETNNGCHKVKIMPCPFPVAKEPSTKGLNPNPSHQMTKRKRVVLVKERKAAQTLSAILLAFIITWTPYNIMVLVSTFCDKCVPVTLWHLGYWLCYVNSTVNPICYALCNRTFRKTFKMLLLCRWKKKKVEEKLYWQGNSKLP
In short: (§1)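 [3H]NMS competition binding on intact CHO-hMxR cells in L15 medium with 1% BSA, 3 h at 22 ± 1 °C with gentle shaking. [3H]NMS was 0.2 nM (M1, M2, M3), 0.1 nM (M4) or 0.3 nM (M5). […] Cells were lysed in urea/acetic acid/Triton and counted by liquid scintillation. Ki from Cheng-Prusoff. Triplicates, ≥3 experiments.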

[2] = target: Muscarinic acetylcholine receptors; M1 & M2 (Homo sapiens) (UniProt P11229+P08172); assay: Selectivity ratio of Ki for human muscarinic M1 receptor expressed in CHO-K9 cells to Ki for human muscarinic M2 receptor expressed in CHO-K9 cells
In short: (§2)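 Ratio of mean Ki values. Each Ki came from an individual [3H]NMS competition experiment at the given CHO-hMxR subtype, converting IC50 to Ki by Cheng-Prusoff before averaging.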

[3] = target: Muscarinic acetylcholine receptor M2 and M5 (Homo sapiens) (UniProt P08172+P08912); assay: Selectivity ratio of Ki for human muscarinic M5 receptor expressed in CHO-K9 cells to Ki for human muscarinic M2 receptor expressed in CHO-K9 cells; in short: as §2
[4] = target: Muscarinic acetylcholine receptors; M2 & M3 (Homo sapiens) (UniProt P20309+P08172); assay: Selectivity ratio of Ki for human muscarinic M3 receptor expressed in CHO-K9 cells to Ki for human muscarinic M2 receptor expressed in CHO-K9 cells; in short: as §2
[5] = target: T2, Muscarinic acetylcholine receptor M4 (Homo sapiens, UniProt P08173); assay: Displacement of [3H]-NMS from human muscarinic M4 receptor expressed in CHO-K9 cells after 3 hrs by microbeta2 scintillation counting method; in short: as §1
T2 sequence (P08173 whole entry): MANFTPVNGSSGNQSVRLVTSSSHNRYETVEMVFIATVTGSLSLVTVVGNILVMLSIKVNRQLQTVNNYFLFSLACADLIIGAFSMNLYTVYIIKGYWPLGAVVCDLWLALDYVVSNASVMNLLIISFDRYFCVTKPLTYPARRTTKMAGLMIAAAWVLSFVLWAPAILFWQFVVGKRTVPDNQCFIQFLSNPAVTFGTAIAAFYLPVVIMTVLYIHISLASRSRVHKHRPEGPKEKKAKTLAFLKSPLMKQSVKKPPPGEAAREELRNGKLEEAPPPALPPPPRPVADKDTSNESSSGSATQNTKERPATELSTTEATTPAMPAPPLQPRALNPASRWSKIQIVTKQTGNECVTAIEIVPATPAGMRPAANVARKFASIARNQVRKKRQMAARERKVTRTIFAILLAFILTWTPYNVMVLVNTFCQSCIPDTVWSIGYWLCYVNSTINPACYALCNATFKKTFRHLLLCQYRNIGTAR

[6] = target: Muscarinic acetylcholine receptor M2 and M4 (Homo sapiens) (UniProt P08173+P08172); assay: Selectivity ratio of Ki for human muscarinic M4 receptor expressed in CHO-K9 cells to Ki for human muscarinic M2 receptor expressed in CHO-K9 cells; in short: as §2
[7] = target: T3, Muscarinic acetylcholine receptor M1 (Homo sapiens, UniProt P11229); assay: Displacement of [3H]-NMS from human muscarinic M1 receptor expressed in CHO-K9 cells after 3 hrs by microbeta2 scintillation counting method; in short: as §1
T3 sequence (P11229 whole entry): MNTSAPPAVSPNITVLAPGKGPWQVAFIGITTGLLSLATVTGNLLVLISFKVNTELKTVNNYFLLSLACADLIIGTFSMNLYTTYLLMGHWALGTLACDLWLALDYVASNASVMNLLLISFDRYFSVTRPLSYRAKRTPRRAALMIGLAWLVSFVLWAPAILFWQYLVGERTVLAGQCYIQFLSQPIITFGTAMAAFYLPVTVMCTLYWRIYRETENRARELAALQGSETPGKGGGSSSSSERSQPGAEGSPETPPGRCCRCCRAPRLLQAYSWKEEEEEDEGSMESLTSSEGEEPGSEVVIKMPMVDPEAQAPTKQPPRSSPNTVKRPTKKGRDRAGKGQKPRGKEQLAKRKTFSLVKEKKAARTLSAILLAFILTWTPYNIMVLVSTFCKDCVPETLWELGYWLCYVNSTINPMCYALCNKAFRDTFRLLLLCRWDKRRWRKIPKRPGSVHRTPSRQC

[8] = target: T4, Muscarinic acetylcholine receptor M2 (Homo sapiens, UniProt P08172); assay: Displacement of [3H]-NMS from human muscarinic M2 receptor expressed in CHO-K9 cells after 3 hrs by microbeta2 scintillation counting method; in short: as §1
T4 sequence (P08172 whole entry): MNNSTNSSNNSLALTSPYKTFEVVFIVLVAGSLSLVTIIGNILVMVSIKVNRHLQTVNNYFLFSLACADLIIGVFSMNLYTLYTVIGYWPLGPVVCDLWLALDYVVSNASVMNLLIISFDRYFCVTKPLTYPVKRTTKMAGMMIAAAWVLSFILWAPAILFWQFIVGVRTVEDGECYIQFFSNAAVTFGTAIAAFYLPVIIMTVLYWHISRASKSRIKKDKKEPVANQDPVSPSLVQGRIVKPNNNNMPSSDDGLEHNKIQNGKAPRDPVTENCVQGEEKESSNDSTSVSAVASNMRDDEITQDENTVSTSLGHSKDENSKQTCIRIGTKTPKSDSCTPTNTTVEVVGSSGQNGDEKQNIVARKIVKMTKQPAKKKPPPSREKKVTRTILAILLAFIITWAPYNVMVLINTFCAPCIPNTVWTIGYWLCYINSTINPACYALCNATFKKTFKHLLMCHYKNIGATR

[9] = target: Muscarinic acetylcholine receptor M3 (Homo sapiens, UniProt P20309); assay: Displacement of [3H]-NMS from human muscarinic M3 receptor expressed in CHO-K9 cells after 3 hrs by microbeta2 scintillation counting method; in short: as §1
Sequence of Muscarinic acetylcholine receptor M3 (P20309 whole entry): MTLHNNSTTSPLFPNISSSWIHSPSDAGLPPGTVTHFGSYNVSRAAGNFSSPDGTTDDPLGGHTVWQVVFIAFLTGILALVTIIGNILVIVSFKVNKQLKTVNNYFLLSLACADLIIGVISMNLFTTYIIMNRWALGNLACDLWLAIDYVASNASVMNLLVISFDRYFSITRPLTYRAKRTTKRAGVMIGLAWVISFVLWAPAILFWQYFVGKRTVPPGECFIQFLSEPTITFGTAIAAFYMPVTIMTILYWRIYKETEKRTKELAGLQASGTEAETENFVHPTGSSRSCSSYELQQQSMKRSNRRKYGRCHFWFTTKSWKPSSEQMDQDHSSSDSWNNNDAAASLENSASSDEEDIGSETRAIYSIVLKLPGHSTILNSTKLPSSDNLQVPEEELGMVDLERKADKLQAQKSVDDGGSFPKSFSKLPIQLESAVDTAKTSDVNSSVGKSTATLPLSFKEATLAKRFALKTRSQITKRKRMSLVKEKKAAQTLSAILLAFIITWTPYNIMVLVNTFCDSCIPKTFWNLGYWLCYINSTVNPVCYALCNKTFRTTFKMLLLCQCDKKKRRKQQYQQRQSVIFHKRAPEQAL

Sequence of Muscarinic acetylcholine receptors; M2 & M3 (Homo sapiens) (P20309 whole entry, looked up, one chain of several): as the sequence (P20309 whole entry) above

Row | SMILES | Ki [1] [nM] | Ratio Ki [2] | Ratio Ki [3] | Ratio Ki [4] | Ki [5] [nM] | Ratio Ki [6] | Ki [7] [nM] | Ki [8] [nM] | Ki [9] [nM]
1 | CC(=O)N[C@@H](Cc1c[nH]c2ccccc12)C(=O)N[C@@H](Cc1ccc(O)cc1)C(=O)NCCN1CCN(CCCCC2CCN(CC(=O)N3c4ccccc4NC(=O)c4ccccc43)CC2)CC1 | 38.9 | 6.3 | 220 | 79 | 1.07 | 7 | 0.871 | 0.148 | 13.5
2 | CC(=O)N[C@@H](CCCNC(=N)N)C(=O)NCCCCC1CCN(CC(=O)N2c3ccccc3NC(=O)c3ccccc32)CC1 | 977 | 8.4 | 86 | 140 | 148 | 13 | 97.7 | 11.2 | 1480
3 | CC(=O)N[C@@H](Cc1ccc(O)cc1)C(=O)N[C@@H](CCCCN)C(=O)NCCCCC1CCN(CC(=O)N2c3ccccc3NC(=O)c3ccccc32)CC1 | 708 | 1.8 | 15 | 210 | 295 | 6.6 | 87.1 | 46.8 | 10000
4 | CC(=O)N[C@@H](CCCCN)C(=O)N[C@@H](C)C(=O)N[C@@H](Cc1ccc(O)cc1)C(=O)NCCN1CCN(CCCCC2CCN(CC(=O)N3c4ccccc4NC(=O)c4ccccc43)CC2)CC1 | 95.5 | 8.3 | 560 | 240 | 1.26 | 8.1 | 1.26 | 0.174 | 44.7
5 | CC(=O)N[C@@H](CCCCN)C(=O)N[C@@H](CCCNC(=N)N)C(=O)NCC(=O)NCCCCC1CCN(CC(=O)N2c3ccccc3NC(=O)c3ccccc32)CC1 | 200 | 8.2 | 49 | 180 | 27.5 | 6.9 | 32.4 | 4.17 | 646
6 | CC(=O)N[C@@H](CCCCN)C(=O)N[C@@H](CCCNC(=N)N)C(=O)NCCN1CCN(CCCCC2CCN(CC(=O)N3c4ccccc4NC(=O)c4ccccc43)CC2)CC1 | 112 | 20 | 1900 | 800 | 2.04 | 37 | 1.23 | 0.0631 | 49
7 | CC(=O)N[C@@H](Cc1c[nH]c2ccccc12)C(=O)N[C@@H](C)C(=O)N[C@@H](Cc1ccc(O)cc1)C(=O)NCCCCC1CCN(CC(=O)N2c3ccccc3NC(=O)c3ccccc32)CC1 | 120 | 4.7 | 6.2 | 56 | 37.2 | 1.9 | 93.3 | 20 | 1150
